Source: ChEMBL document CHEMBL1123507, “Antipicornavirus activity of substituted phenoxybenzenes and phenoxypyridines” (J Med Chem, 1986)
Values after ≈ are worked out from the molar mass of the structure shown.

How the values were obtained:
Echovirus = assay: Antiviral activity against Echo 12; type: functional
Procedure, shortened: (§1)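 HeLa monolayers were seeded at (1.0-1.3) × 10^5 cells/well, grown 24 h at 36 °C in 5% CO2 to 60–75% cover, then refed with maintenance medium (1-2% heat-inactivated FCS) containing two-fold serial compound dilutions made from a 200 μg/mL stock in Me2SO/medium, with final Me2SO ≤0.1%. Cells were challenged with 10-100 TCID50 virus, and CPE was read microscopically at 48 and 72 h. MIC50 was the lowest concentration giving ≥50% CPE reduction versus virus control. Cytotoxicity was the lowest concentration causing cell death, a growth change or a morphology change in uninfected cultures.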

Enterovirus [1] = assay: Antiviral activity against rhinovirus RV-74; type: functional; procedure, shortened: as §1
Coxsackievirus [2] = assay: Ratio of the MIC50 of 6-(4-Nitro-phenoxy)-nicotinonitrile compared to compound obtained in the same test for coxsackie A21; type: functional
Procedure, shortened: (§2)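 Relative activity was calculated as the MIC50 of the positive control 5-cyano-2-(4-nitrophenoxy)pyridine divided by the MIC50 of the test compound. Both were measured in parallel in the same HeLa CPE test (48/72 h microscopic reading) against RV-1A, RV-2 or coxsackievirus A21.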

Enterovirus [3] = assay: Ratio of the MIC50 of 6-(4-Nitro-phenoxy)-nicotinonitrile compared to compound obtained in the same test for Rhinovirus (RV)-1A; type: functional; procedure, shortened: as §2
Enterovirus [4] = assay: Antiviral activity against rhinovirus RV-29; type: functional; procedure, shortened: as §1
Enterovirus [5] = assay: Antiviral activity against rhinovirus RV-1B; type: functional; procedure, shortened: as §1
Coxsackievirus [6] = assay: Antiviral activity against coxsackie B4; type: functional; procedure, shortened: as §1
Enterovirus [7] = assay: Antiviral activity against rhinovirus RV-39; type: functional; procedure, shortened: as §1
HeLa = assay: Cytotoxicity concentration in HeLa cells; type: cell-based; details: human; procedure, shortened: as §1
Enterovirus [8] = assay: Antiviral activity against rhinovirus RV-13; type: functional; procedure, shortened: as §1
Enterovirus [9] = assay: Lowest concentration to reduce viral effect by 50% or more against Rhinovirus (RV)-2; type: functional; procedure, shortened: as §1
Enterovirus [10] = assay: Antiviral activity against rhinovirus RV-68; type: functional; procedure, shortened: as §1
Enterovirus [11] = assay: Antiviral activity against rhinovirus RV-33; type: functional; procedure, shortened: as §1
Mengo virus = assay: Antiviral activity against mengo; type: functional; details: Cardiovirus A; procedure, shortened: as §1
Enterovirus [12] = assay: Antiviral activity against rhinovirus RV-10; type: functional; procedure, shortened: as §1
Enterovirus C = assay: Antiviral activity against Poliovirus type 2; type: functional
Procedure, shortened: (§3)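 HeLa monolayers (1.0-1.3×10^5 cells/well, grown 24 h at 36 °C to 60-75% cover) refed with maintenance E-MEM (1-2% heat-inactivated FCS) holding two-fold serial dilutions from a 200 μg/mL DMSO stock (final DMSO ≤0.1%). Challenged with 10-100 TCID50 virus, 36 °C, 5% CO2. CPE read microscopically at 48 and 72 h. MIC50 is the lowest concentration cutting CPE ≥50% vs virus control.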

Enterovirus [13] = assay: Antiviral activity against rhinovirus RV-Hanks; type: functional; procedure, shortened: as §1
Enterovirus [14] = assay: Compound was evaluated for inhibition of rhinovirus RV-Hanks at a dose of 50 ug/mL by < 50%; type: functional
Enterovirus [15] = assay: Antiviral activity against rhinovirus RV-32; type: functional; procedure, shortened: as §1
Enterovirus [16] = assay: Antiviral activity against rhinovirus RV-44; type: functional; procedure, shortened: as §1
Enterovirus [17] = assay: Ratio of the MIC50 of 6-(4-Nitro-phenoxy)-nicotinonitrile compared to compound obtained in the same test for Rhinovirus (RV)-2; type: functional; procedure, shortened: as §2
Enterovirus [18] = assay: Antiviral activity against rhinovirus RV-8; type: functional; procedure, shortened: as §1
Enterovirus [19] = assay: Antiviral activity against rhinovirus RV-4; type: functional; procedure, shortened: as §1
Enterovirus [20] = assay: Lowest concentration to reduce viral effect by 50% or more against Rhinovirus (RV)-1A; type: functional; procedure, shortened: as §1
Enterovirus [21] = assay: Antiviral activity against rhinovirus RV-21; type: functional; procedure, shortened: as §3
Enterovirus [22] = assay: Antiviral activity against rhinovirus RV-9; type: functional; procedure, shortened: as §1
Enterovirus [23] = assay: Antiviral activity against rhinovirus RV-49; type: functional; procedure, shortened: as §1
Enterovirus [24] = assay: Antiviral activity against rhinovirus RV-14; type: functional; procedure, shortened: as §1
Coxsackievirus [25] = assay: Lowest concentration to reduce viral effect by 50% or more against coxsackie virus A21; type: functional; procedure, shortened: as §1
Enterovirus [26] = assay: Antiviral activity against rhinovirus RV-55; type: functional; procedure, shortened: as §1
Enterovirus [27] = assay: Antiviral activity against rhinovirus RV-64; type: functional; procedure, shortened: as §1
Enterovirus [28] = assay: Antiviral activity against rhinovirus RV-5; type: functional; procedure, shortened: as §1
Enterovirus [29] = assay: Compound was evaluated for inhibition of rhinovirus RV-Hanks 75%; type: functional
Coxsackievirus [30] = assay: Antiviral activity against rhinovirus Coxsackie B3; type: functional; procedure, shortened: as §1
Enterovirus [31] = assay: Antiviral activity against rhinovirus Polio 2; type: functional; procedure, shortened: as §3

Row | SMILES | MIC (Echovirus) | MIC (Enterovirus [1]) | Relative activity (Coxsackievirus [2]) | Relative activity (Enterovirus [3]) | MIC (Enterovirus [4]) | MIC (Enterovirus [5]) | MIC (Coxsackievirus [6]) | MIC (Enterovirus [7]) | Toxicity (HeLa) | MIC (Enterovirus [8]) | MIC50 (Enterovirus [9]) | MIC (Enterovirus [10]) | MIC (Enterovirus [11]) | MIC (Mengo virus) | MIC (Enterovirus [12]) | MIC (Enterovirus [13]) | inhibition at 50 µg/mL (Enterovirus [14]) | MIC (Enterovirus [15]) | MIC (Enterovirus [16]) | Relative activity (Enterovirus [17]) | further results
1 | CS(=O)(=O)c1ccc(Oc2ccc(Cl)c(Cl)c2)nc1 | < 4.1 µM | 7.9 µM (≈ 2.51 µg/mL) | 0.65 | 10.4 | 4.1 µM (≈ 1.3 µg/mL) | < 0.94 µM | 39 µM (≈ 12.4 µg/mL) | 20 µM (≈ 6.36 µg/mL) | 157 µM | > 16 µM | 2 µM (≈ 0.636 µg/mL) | > 31 µM | 2 µM (≈ 0.636 µg/mL) | > 16 µM | < 4.1 µM | 31 µM (≈ 9.86 µg/mL) | 25% | 4.1 µM (≈ 1.3 µg/mL) | 16 µM (≈ 5.09 µg/mL) | 10.4 | MIC (Enterovirus C): > 39 µM; MIC (Enterovirus [18]): > 39 µM; MIC (Enterovirus [19]): 79 µM (≈ 25.1 µg/mL); MIC50 (Enterovirus [20]): 1 µM (≈ 0.318 µg/mL); MIC (Enterovirus [21]): 31 µM (≈ 9.86 µg/mL); MIC (Enterovirus [22]): 31 µM (≈ 9.86 µg/mL); MIC (Enterovirus [23]): < 2 µM; MIC (Enterovirus [24]): > 31 µM; MIC50 (Coxsackievirus [25]): 20 µM (≈ 6.36 µg/mL); MIC (Enterovirus [26]): < 2 µM; MIC (Enterovirus [27]): 0.94 µM (≈ 0.299 µg/mL); MIC (Enterovirus [28]): > 39 µM; Inhibition (Enterovirus [29]): 65%; MIC (Coxsackievirus [30]): > 7.9 µM
2 | N#Cc1cc([N+](=O)[O-])ccc1Oc1ccc(Cl)c(Cl)c1 | 0.97 µM (≈ 0.3 µg/mL) | < 0.97 µM | 99.6 | 319 | 0.81 µM (≈ 0.25 µg/mL) | 0.81 µM (≈ 0.25 µg/mL) | 4.9 µM (≈ 1.51 µg/mL) | 0.42 µM (≈ 0.13 µg/mL) | > 324 µM | 0.81 µM (≈ 0.25 µg/mL) | 0.26 µM (≈ 0.0804 µg/mL) | < 1.9 µM | 0.81 µM (≈ 0.25 µg/mL) | > 1.6 µM | < 1 µM | 0.42 µM (≈ 0.13 µg/mL) | 0% | 0.97 µM (≈ 0.3 µg/mL) | 0.81 µM (≈ 0.25 µg/mL) | 99.6 | MIC (Enterovirus [18]): 0.52 µM (≈ 0.161 µg/mL); MIC (Enterovirus [19]): 0.97 µM (≈ 0.3 µg/mL); MIC50 (Enterovirus [20]): 0.26 µM (≈ 0.0804 µg/mL); MIC (Enterovirus [21]): 1.9 µM (≈ 0.587 µg/mL); MIC (Enterovirus [22]): 0.42 µM (≈ 0.13 µg/mL); MIC (Enterovirus [23]): 0.81 µM (≈ 0.25 µg/mL); MIC (Enterovirus [24]): 3.2 µM (≈ 0.989 µg/mL); MIC50 (Coxsackievirus [25]): 0.52 µM (≈ 0.161 µg/mL); MIC (Enterovirus [31]): 1.9 µM (≈ 0.587 µg/mL); MIC (Enterovirus [26]): 0.81 µM (≈ 0.25 µg/mL); MIC (Enterovirus [27]): 0.52 µM (≈ 0.161 µg/mL); MIC (Enterovirus [28]): 2 µM (≈ 0.618 µg/mL); Inhibition (Enterovirus [29]): 100%; MIC (Coxsackievirus [30]): 4.9 µM (≈ 1.51 µg/mL)
